According to ChEMBL document CHEMBL1157359, “Binding of ceftobiprole and comparators to the penicillin-binding proteins of Escherichia coli, Pseudomonas aeruginosa, Staphylococcus aureus, and Streptococcus pneumoniae” (Antimicrob Agents Chemother, 2007):
Values after ≈ are worked out from the molar mass of the structure shown.

Assays:
[1] = Inhibition of bocillin FL binding to Escherichia coli MC4100 penicillin-binding protein 1b
Outline: (§1)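 Isolated E. coli MC4100 PBPs were competed with 10 drug concentrations from 0.016 μg/ml to 8 μg/ml, then labeled with Bocillin FL. Fluorescent PBP bands were imaged. IC50 is the concentration giving 50% inhibition of Bocillin FL binding to each PBP relative to a no-drug control.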

[2] = Inhibition of bocillin FL binding to Escherichia coli MC4100 penicillin-binding protein 3; outline: as §1
[3] = Inhibition of bocillin FL binding to penicillin-susceptible Streptococcus pneumoniae OC 8865 penicillin-binding protein 2x
Outline: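 Whole S. pneumoniae cells were used rather than isolated membranes. Cells were competed with drug and then labeled with Bocillin FL, and PBP bands were visualized by fluorescence imaging. IC50 is the drug concentration that inhibits Bocillin FL binding to each PBP by 50% relative to a no-drug control.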

[4] = biological target: T1, Cell shape peptidoglycan synthetase penicillin-binding protein 2 (Escherichia coli, UniProt Q2TL65); assay: Inhibition of bocillin FL binding to Escherichia coli MC4100 penicillin-binding protein 2
T1 sequence (Q2TL65 whole entry): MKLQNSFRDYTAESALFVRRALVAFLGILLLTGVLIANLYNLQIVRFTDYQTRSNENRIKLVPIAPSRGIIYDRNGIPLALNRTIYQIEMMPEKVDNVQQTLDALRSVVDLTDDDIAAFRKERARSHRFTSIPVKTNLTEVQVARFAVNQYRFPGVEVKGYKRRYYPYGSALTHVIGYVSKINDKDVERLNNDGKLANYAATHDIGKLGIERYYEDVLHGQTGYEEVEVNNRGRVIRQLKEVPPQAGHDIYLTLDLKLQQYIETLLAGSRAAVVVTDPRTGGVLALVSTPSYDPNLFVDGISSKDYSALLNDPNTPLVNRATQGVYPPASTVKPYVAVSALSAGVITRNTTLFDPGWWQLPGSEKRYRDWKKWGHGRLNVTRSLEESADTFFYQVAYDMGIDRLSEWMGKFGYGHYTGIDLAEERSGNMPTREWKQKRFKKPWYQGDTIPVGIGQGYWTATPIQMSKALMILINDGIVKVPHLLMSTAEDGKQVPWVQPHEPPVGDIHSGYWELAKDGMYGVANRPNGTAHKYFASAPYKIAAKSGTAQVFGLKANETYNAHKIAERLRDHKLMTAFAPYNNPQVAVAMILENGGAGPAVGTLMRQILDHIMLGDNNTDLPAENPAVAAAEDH
Outline: (§2)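 Isolated E. coli MC4100 PBPs; competition with drug at 10 concentrations, 0.016 μg/ml to 8 μg/ml, then Bocillin FL labeling. Gel bands visualized by imaging. IC50 is the concentration giving 50% inhibition of Bocillin FL binding relative to a no-drug control.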

[5] = Inhibition of bocillin FL binding to Escherichia coli MC4100 penicillin-binding protein 6; outline: as §1
[6] = Inhibition of bocillin FL binding to Escherichia coli MC4100 penicillin-binding protein 5; outline: as §1
[7] = Inhibition of bocillin FL binding to Escherichia coli MC4100 penicillin-binding protein 1a; outline: as §2
Escherichia coli = assay: Antibacterial activity against Escherichia coli MC4100 by CLSI method; format: functional
Staphylococcus aureus = assay: Antibacterial activity against methicillin-resistant Staphylococcus aureus OC 3726 by CLSI method; format: functional
[8] = biological target: T2, Penicillin-binding protein 4 (Staphylococcus aureus, UniProt P72355); assay: Inhibition of bocillin FL binding to methicillin-susceptible Staphylococcus aureus ATCC 29213 penicillin-binding protein 4
T2 sequence (P72355 whole entry): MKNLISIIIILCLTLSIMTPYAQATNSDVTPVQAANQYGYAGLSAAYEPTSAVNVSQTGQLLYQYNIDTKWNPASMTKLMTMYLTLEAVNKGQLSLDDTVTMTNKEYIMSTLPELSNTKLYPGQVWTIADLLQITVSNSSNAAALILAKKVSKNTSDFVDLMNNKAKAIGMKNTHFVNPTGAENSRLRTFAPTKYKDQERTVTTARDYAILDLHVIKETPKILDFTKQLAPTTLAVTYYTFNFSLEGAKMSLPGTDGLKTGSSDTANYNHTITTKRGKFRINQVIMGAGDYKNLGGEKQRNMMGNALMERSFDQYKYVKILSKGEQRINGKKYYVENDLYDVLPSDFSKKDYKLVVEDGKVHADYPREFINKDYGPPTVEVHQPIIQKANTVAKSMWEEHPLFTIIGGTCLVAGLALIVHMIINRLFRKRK
Outline: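 Isolated S. aureus ATCC 29213 PBPs exposed to drug over 0.001 μg/ml to 50 μg/ml, followed by Bocillin FL labeling and fluorescence imaging. IC50 is 50% inhibition of Bocillin FL binding relative to no-drug control.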

[9] = Inhibition of bocillin FL binding to Escherichia coli MC4100 penicillin-binding protein 4; outline: as §1
MecA = biological target: T3, MecA (Staphylococcus aureus, UniProt Q7DHH4); assay: Inhibition of bocillin FL binding to methicillin-resistant Staphylococcus aureus OC 3726 penicillin-binding protein 2a
T3 sequence (Q7DHH4 whole entry): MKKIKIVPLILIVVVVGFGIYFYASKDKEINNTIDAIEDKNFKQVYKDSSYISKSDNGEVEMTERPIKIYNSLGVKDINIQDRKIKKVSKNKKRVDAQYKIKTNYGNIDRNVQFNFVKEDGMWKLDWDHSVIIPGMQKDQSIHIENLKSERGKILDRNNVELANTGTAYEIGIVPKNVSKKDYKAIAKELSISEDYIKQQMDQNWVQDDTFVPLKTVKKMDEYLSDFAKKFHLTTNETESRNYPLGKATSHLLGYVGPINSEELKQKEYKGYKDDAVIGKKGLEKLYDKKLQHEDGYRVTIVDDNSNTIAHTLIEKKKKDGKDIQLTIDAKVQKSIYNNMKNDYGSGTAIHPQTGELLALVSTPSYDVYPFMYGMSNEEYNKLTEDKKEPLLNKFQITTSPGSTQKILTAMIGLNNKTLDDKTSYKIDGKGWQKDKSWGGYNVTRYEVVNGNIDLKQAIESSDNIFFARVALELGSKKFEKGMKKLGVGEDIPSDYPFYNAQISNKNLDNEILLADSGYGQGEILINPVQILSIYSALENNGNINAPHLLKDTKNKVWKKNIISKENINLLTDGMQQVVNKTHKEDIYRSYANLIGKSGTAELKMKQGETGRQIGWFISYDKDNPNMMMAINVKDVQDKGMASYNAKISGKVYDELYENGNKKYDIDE
Outline: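 OC 3726 membranes were first preincubated with 1 mg/ml clavulanic acid to saturate all PBPs except PBP2a. Drug was then added (0.16 μg/ml to 50 μg/ml), followed by Bocillin FL labeling and fluorescence imaging. IC50 is 50% inhibition of PBP2a labeling compared with the no-drug (0 μg/ml) sample.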

| Structure (SMILES) | IC50 [1] [µg/mL] | IC50 [2] [µg/mL] | IC50 [3] [µg/mL] | IC50 [4] [nM] | IC50 [5] [µg/mL] | IC50 [6] [µg/mL] | IC50 [7] [µg/mL] | MIC (Escherichia coli) [µg/mL] | MIC (Staphylococcus aureus) [µg/mL] | IC50 [8] [nM] | IC50 [9] [µg/mL] | IC50 (MecA) [nM] |
| --- | --- | --- | --- | --- | --- | --- | --- | --- | --- | --- | --- | --- |
| CO/N=C(\C(=O)N[C@@H]1C(=O)N2C(C(=O)O)=C(CSc3nc(=O)c(O)nn3C)CS[C@H]12)c1csc(N)n1 (stereo in doubt) [CEFTRIAXONE] | 0.5 (≈ 0.902 µM) | < 0.01 | 0.03 (≈ 0.0541 µM) | 361 | > 8 | 6 (≈ 10.8 µM) | 0.2 (≈ 0.361 µM) | 0.06 (≈ 0.108 µM) | > 64 | 18000 | 0.4 (≈ 0.721 µM) | > 90200 |
| CC(C)(O/N=C(\C(=O)N[C@@H]1C(=O)N2C(C(=O)[O-])=C(C[n+]3ccccc3)CS[C@H]12)c1csc(N)n1)C(=O)O [CEFTAZIDIME] | 1.1 (≈ 2.01 µM) | 0.07 (≈ 0.128 µM) |  | 7320 | > 4 | > 4 | 1.1 (≈ 2.01 µM) | 0.12 (≈ 0.22 µM) | > 128 |  | > 4 | > 91500 |
| Nc1nc(/C(=N/O)C(=O)N[C@@H]2C(=O)N3C(C(=O)O)=C(/C=C4\CCN([C@@H]5CCNC5)C4=O)CS[C@H]23)ns1 [CEFTOBIPROLE] | 8 (≈ 15 µM) | 0.2 (≈ 0.374 µM) | 0.01 (≈ 0.0187 µM) | 374 | 3 (≈ 5.61 µM) | > 8 | 0.3 (≈ 0.561 µM) | 0.03 (≈ 0.0561 µM) | 2 (≈ 3.74 µM) | 1870 | 0.5 (≈ 0.935 µM) | 1680 |
